Experimental data: article PMC11406440 (Food and chemical toxicology : an international journal …, 2024)
Several values for one entry are separate records, joined by “and”; a condition that tells them apart may be missing. Equal values may be shown once. Entries after “also recorded” stand apart in the source; their conditions may differ.

What was measured:
B6C3F1 mice = assay: Histopathology; assay type: in vivo; details: for Liver: bile, increased, hepatocyte, minimal (incidence) / Liver: hypertrophy, hepatocyte, marked (incidence) / Liver: infiltrate, mononuclear cell, mild (incidence) / Liver: infiltrate, mononuclear cell, minimal (incidence) / Liver: necrosis, mild (incidence) / Liver: necrosis, minimal (incidence) / Liver: pigment macrophage, minimal (incidence) / Spleen: decreased cellularity, lymphocyte, mild (incidence): mice affected of 5
How it was run: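 Female B6C3F1 mice (5/group) received 25 μl/ear of acetone vehicle or 1.25–5% w/v test compound daily on both ears for 28 days, with necropsy about 24 h later. Liver, half spleen, half ear pinna and right kidney were fixed in 10% formalin, paraffin-embedded, cut at 5 μm and H&E-stained. A veterinary pathologist scored them per STP guideline, grades 1 (minimal) to 5 (severe).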

[1] = female rats, 14-days of 10 mg/kg/day oral exposure; ref Butenhoff et al., 2009; cited from earlier work
ear pinna cells = assay: Skin; assay type: in vivo, B6C3F1 mice; details: 28 days; for Skin CD4+ frequency / Skin CD4+ number / Skin CD8+ frequency / Skin CD8+ number / Skin CD11b + DCs frequency / Skin CD11b + DCs number / Skin CD11b- DCs frequency / Skin CD11b- DCs number / Skin CD45+ frequency / Skin CD45+ number / Skin Cellularity / Skin Eosinophils frequency / Skin Eosinophils number / Skin NK frequency / Skin NK number / Skin Neutrophils frequency / Skin Neutrophils number: mean ± SE
How it was run: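 Female B6C3F1 mice (5/group) received 25 μl/ear of acetone vehicle or 1.25, 2.5 or 5% w/v test compound on the dorsal surface of each ear, once daily for 28 days. They were euthanized about 24 h later. Single-cell suspensions were made from both auricular dLNs, half a spleen or one ear pinna. Cells were Fc-blocked (anti-CD16/32), stained with surface antibody cocktails and acquired on an LSR II, with FMO gating controls.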

[2] = PFHxS concentration in serum and urine after dermal exposure; assay type: in vivo, B6C3F1 mice; details: 28 days; for Urine PFHxS concentration: 5 pooled samples; for PFHxS serum concentration: 24 h after last exposure
How it was run: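 Mice received 25 μl/ear of acetone or 1.25, 2.5, 5% w/v test compound on both ears daily for 28 days. About 24 h after the last exposure, serum was taken by cardiac puncture (5 mice/group) and urine was pooled per group. Analysis was solid-phase extraction with LC/MS/MS (BEH C18, EPA method 537), linear isomer only. Serum was compared with vehicle by one-way ANOVA.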

ear = assay: Skin; assay type: in vivo, B6C3F1 mice; details: 28 days
How it was run: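 Mice were dosed daily on both ears (25 μl/ear; acetone vehicle or 1.25, 2.5, 5% w/v) for 28 days. Half an ear pinna or the caudate liver lobe was homogenized in Buffer RLT, and total RNA was column-isolated with DNase treatment. TaqMan qPCR gave relative fold change (2−ΔΔCT) versus vehicle controls, normalized to β-actin. Liver used 4–5 mice/group, one-way ANOVA/Dunnett or Kruskal-Wallis/Dunn.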

Deer mice = details: oral gavage for 28-days, 7 and 14 mg/kg/d; ref Narizzano et al., 2023; cited from earlier work

O=S(=O)(O)C(F)(F)C(F)(F)C(F)(F)C(F)(F)C(F)(F)C(F)(F)F [PFHxS, Perfluorohexane sulfonic acid]
Liver: bile, increased, hepatocyte, minimal (incidence) (B6C3F1 mice; 1.25% PFHxS, 28 days): 5/5 and 5 | Liver: hypertrophy, hepatocyte, marked (incidence) (B6C3F1 mice; 1.25% PFHxS, 28 days): 5 | Liver: infiltrate, mononuclear cell, mild (incidence) (B6C3F1 mice; 1.25% PFHxS, 28 days): 1/5 and 1 | Liver: infiltrate, mononuclear cell, minimal (incidence) (B6C3F1 mice; 1.25% PFHxS, 28 days): 2/5 and 2 | Liver: necrosis, mild (incidence) (B6C3F1 mice; 1.25% PFHxS, 28 days): 2/5 and 2 | Liver: necrosis, minimal (incidence) (B6C3F1 mice; 1.25% PFHxS, 28 days): 3/5 and 3 | Liver: pigment macrophage, minimal (incidence) (B6C3F1 mice; 1.25% PFHxS, 28 days): 4/5 and 4 | Spleen: decreased cellularity, lymphocyte, mild (incidence) (B6C3F1 mice; 1.25% PFHxS, 28 days): 2/5 and 2 | Liver: bile, increased, hepatocyte, minimal (incidence) (B6C3F1 mice; 2.5% PFHxS, 28 days): 5/5 and 5 | Liver: hypertrophy, hepatocyte, marked (incidence) (B6C3F1 mice; 2.5% PFHxS, 28 days): 5 | Liver: infiltrate, mononuclear cell, mild (incidence) (B6C3F1 mice; 2.5% PFHxS, 28 days): 0 | Liver: infiltrate, mononuclear cell, minimal (incidence) (B6C3F1 mice; 2.5% PFHxS, 28 days): 2/5 and 2 | Liver: necrosis, mild (incidence) (B6C3F1 mice; 2.5% PFHxS, 28 days): 1/5 and 1 | Liver: necrosis, minimal (incidence) (B6C3F1 mice; 2.5% PFHxS, 28 days): 4/5 and 4 | Liver: pigment macrophage, minimal (incidence) (B6C3F1 mice; 2.5% PFHxS, 28 days): 5/5 and 5 | Spleen: decreased cellularity, lymphocyte, mild (incidence) (B6C3F1 mice; 2.5% PFHxS, 28 days): 4/5 and 4 | Liver: bile, increased, hepatocyte, minimal (incidence) (B6C3F1 mice; 5% PFHxS, 28 days): 5/5 and 5 | Liver: hypertrophy, hepatocyte, marked (incidence) (B6C3F1 mice; 5% PFHxS, 28 days): 5 | Liver: infiltrate, mononuclear cell, mild (incidence) (B6C3F1 mice; 5% PFHxS, 28 days): 0 | Liver: infiltrate, mononuclear cell, minimal (incidence) (B6C3F1 mice; 5% PFHxS, 28 days): 1/5 and 1 | Liver: necrosis, mild (incidence) (B6C3F1 mice; 5% PFHxS, 28 days): 1/5 and 1 | Liver: necrosis, minimal (incidence) (B6C3F1 mice; 5% PFHxS, 28 days): 4/5 and 4 | Liver: pigment macrophage, minimal (incidence) (B6C3F1 mice; 5% PFHxS, 28 days): 4/5 and 4 | Spleen: decreased cellularity, lymphocyte, mild (incidence) (B6C3F1 mice; 5% PFHxS, 28 days): 5/5 and 5 | Skin irritation at the site of application (B6C3F1 mice; PFHxS dermal exposure): no skin irritation | Skin histopathology at the dosing site (B6C3F1 mice; PFHxS dermal, 28 days): No microscopic abnormalities; also recorded: no histopathological changes | Serum concentration [1]: 42000 ng/mL | Skin CD4+ frequency (ear pinna cells; 1.25% PFHxS): 2.64 ± 0.25% | Skin CD4+ number (ear pinna cells; 1.25% PFHxS): 2.31 ± 0.36 x 10^3 | Skin CD8+ frequency (ear pinna cells; 1.25% PFHxS): 0.36 ± 0.05% | Skin CD8+ number (ear pinna cells; 1.25% PFHxS): 3.21 ± 0.60 x 10^2 | Skin CD11b + DCs frequency (ear pinna cells; 1.25% PFHxS): 0.64 ± 0.03% | Skin CD11b + DCs number (ear pinna cells; 1.25% PFHxS): 5.17 ± 0.30 x 10^2 | Skin CD11b- DCs frequency (ear pinna cells; 1.25% PFHxS): 1.43 ± 0.18 % | Skin CD11b- DCs number (ear pinna cells; 1.25% PFHxS): 12.30 ± 1.74 x 10^2 | Skin CD45+ frequency (ear pinna cells; 1.25% PFHxS): 8.29 ± 0.74% | Skin CD45+ number (ear pinna cells; 1.25% PFHxS): 8.39 ± 0.66 x 10^4 | Skin Cellularity (ear pinna cells; 1.25% PFHxS): 9.56 ± 0.21 x 10^5 | Skin Eosinophils frequency (ear pinna cells; 1.25% PFHxS): 1.21 ± 0.20 % | Skin Eosinophils number (ear pinna cells; 1.25% PFHxS): 1.00 ± 0.24 x 10^3 | Skin NK frequency (ear pinna cells; 1.25% PFHxS): 0.97 ± 0.11% | Skin NK number (ear pinna cells; 1.25% PFHxS): 8.53 ± 1.49 x 10^2 | Skin Neutrophils frequency (ear pinna cells; 1.25% PFHxS): 0.23 ± 0.03% | Skin Neutrophils number (ear pinna cells; 1.25% PFHxS): 1.79 ± 0.31 x 10^2 | Skin CD4+ frequency (ear pinna cells; 2.5% PFHxS): 3.34 ± 0.18 % | Skin CD4+ number (ear pinna cells; 2.5% PFHxS): 2.10 ± 0.25 x 10^3 | Skin CD8+ frequency (ear pinna cells; 2.5% PFHxS): 0.41 ± 0.07 % | Skin CD8+ number (ear pinna cells; 2.5% PFHxS): 2.52 ± 0.48 x 10^2 | Skin CD11b + DCs frequency (ear pinna cells; 2.5% PFHxS): 0.73 ± 0.08% | Skin CD11b + DCs number (ear pinna cells; 2.5% PFHxS): 4.45 ± 0.48 x 10^2 | Skin CD11b- DCs frequency (ear pinna cells; 2.5% PFHxS): 1.23 ± 0.12 % | Skin CD11b- DCs number (ear pinna cells; 2.5% PFHxS): 7.66 ± 1.11 x 10^2 | Skin CD45+ frequency (ear pinna cells; 2.5% PFHxS): 8.20 ± 0.74% | Skin CD45+ number (ear pinna cells; 2.5% PFHxS): 6.35 ± 0.84 x 10^4 | Skin Cellularity (ear pinna cells; 2.5% PFHxS): 7.67 ± 0.62 x 10^5 | Skin Eosinophils frequency (ear pinna cells; 2.5% PFHxS): 1.75 ± 0.12% | Skin Eosinophils number (ear pinna cells; 2.5% PFHxS): 1.10 ± 0.15 x 10^3 | Skin NK frequency (ear pinna cells; 2.5% PFHxS): 0.78 ± 0.07 % | Skin NK number (ear pinna cells; 2.5% PFHxS): 4.86 ± 0.61 x 10^2 | Skin Neutrophils frequency (ear pinna cells; 2.5% PFHxS): 0.30 ± 0.05% | Skin Neutrophils number (ear pinna cells; 2.5% PFHxS): 1.84 ± 0.33 x 10^2 | Skin macrophage number (ear pinna cells; 5% PFHxS): increase | Skin CD4+ frequency (ear pinna cells; 5% PFHxS): 4.51 ± 0.21 % | Skin CD4+ number (ear pinna cells; 5% PFHxS): 5.82 ± 0.41 x 10^3 | Skin CD8+ frequency (ear pinna cells; 5% PFHxS): 0.73 ± 0.09 % | Skin CD8+ number (ear pinna cells; 5% PFHxS): 9.37 ± 1.32 x 10^2 | Skin CD11b + DCs frequency (ear pinna cells; 5% PFHxS): 1.18 ± 0.05 % | Skin CD11b + DCs number (ear pinna cells; 5% PFHxS): 15.10 ± 0.45 x 10^2 | Skin CD11b- DCs frequency (ear pinna cells; 5% PFHxS): 1.25 ± 0.08 % | Skin CD11b- DCs number (ear pinna cells; 5% PFHxS): 16.10 ± 1.39 x 10^2 | Skin CD45+ frequency (ear pinna cells; 5% PFHxS): 13.48 ± 0.52 % | Skin Cellularity (ear pinna cells; 5% PFHxS): 9.56 ± 0.31 x 10^5 | Skin Eosinophils frequency (ear pinna cells; 5% PFHxS): 2.68 ± 0.31% | Skin Eosinophils number (ear pinna cells; 5% PFHxS): 3.49 ± 0.52 x 10^3 | Skin NK frequency (ear pinna cells; 5% PFHxS): 0.68 ± 0.04 % | Skin NK number (ear pinna cells; 5% PFHxS): 8.76 ± 0.68 x 10^2 | Skin Neutrophils frequency (ear pinna cells; 5% PFHxS): 1.14 ± 0.37 % | Skin Neutrophils number (ear pinna cells; 5% PFHxS): 14.10 ± 4.21 x 10^2 | Urine PFHxS concentration ([2]; 1.25% PFHxS dermal): 43 µg/mL | PFHxS serum concentration ([2]; 1.25% PFHxS dermal): 440 µg/mL | Urine PFHxS concentration ([2]; 2.5% PFHxS dermal): 120 µg/mL | PFHxS serum concentration ([2]; 2.5% PFHxS dermal): 608 µg/mL | Urine PFHxS concentration ([2]; 5% PFHxS dermal): 130 µg/mL | PFHxS serum concentration ([2]; 5% PFHxS dermal): 656 µg/mL | Skin Serpine1 gene expression, fold increase (ear; 1.25% PFHxS): 3 fold | Skin Il-1β gene expression (ear; 1.25-5% PFHxS): no significant changes | Skin Pparα gene expression (ear; 1.25-5% PFHxS): no change | Skin barrier gene Flg2 expression (ear; 1.25-5% PFHxS): No changes | Skin barrier gene Itgbl1 expression (ear; 1.25-5% PFHxS): No changes | Skin barrier gene Krt10 expression (ear; 1.25-5% PFHxS): No changes | Skin barrier gene Krt14 expression (ear; 1.25-5% PFHxS): No changes | Skin Serpine1 gene expression, fold increase (ear; 2.5% PFHxS): 4 fold | Skin barrier gene Lor expression (ear; 2.5%, 5% PFHxS): Increases | Skin Cxcl1 gene expression, fold increase (ear; 5% PFHxS): 5 fold | Skin Il-6 gene expression, fold increase (ear; 5% PFHxS): 2 fold | Skin Pparγ gene expression (ear; 5% PFHxS): decrease | Skin Pparδ gene expression (ear; 5% PFHxS): increase | Skin S100a8 gene expression, fold increase (ear; 5% PFHxS): 9 fold | Skin Serpine1 gene expression, fold increase (ear; 5% PFHxS): 4 fold | Skin Tslp gene expression, fold increase (ear; 5% PFHxS): 33 fold | Skin barrier gene Flg expression (ear; 5% PFHxS): Increases | PFC formation (Deer mice): reduction
